{
  "source": "ChEMBL document CHEMBL1122008",
  "about": "“Lipophilic 5'-(alkyl phosphate) esters of 1-beta-D-arabinofuranosylcytosine and its N4-acyl and 2,2'-anhydro-3'-O-acyl derivatives as potential prodrugs” (1982)",
  "assay_type_in_all_cases": "functional",
  "key": {"Mus musculus [1]": {"system": "Mus musculus", "assay": "Antitumor activity against L1210 leukemia in mice (Percent increase in life span.) at the dose of 180 mg/kg (mice surviving 20 or more days)", "outline": "(§1)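 Male B6D2F1J mice, groups of 5–9, inoculated ip with 10^5 L1210 cells on day 0. Dosing starts day 1 on a qd×5 or q4d(2,6) schedule. Vehicles are sterile water, pH 7.4 0.05 M potassium phosphate buffer, or 0.4% Tween 80/0.5% CMC/0.9% benzyl alcohol/0.9% saline. %ILS = (T/C − 1)×100 from median survival. Weights taken days 1 and 7.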"}, "Mus musculus [2]": {"system": "Mus musculus", "assay": "Antitumor activity against L1210 leukemia in mice (Average 7-day weight change (%)) at the dose of 180 mg/kg", "outline": "(§2)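 Male B6D2F1J mice, groups of five to nine, inoculated ip with 10^5 L1210 cells on day 0. Drug treatment started day 1 on qd×5 or q4d(2,6) schedule. Vehicles: ara-C in sterile water; the n-butyl phosphate ester in 0.05 M pH 7.4 potassium phosphate buffer; others as suspensions in 0.4% Tween 80/0.5% low-density CMC/0.9% benzyl alcohol/0.9% saline. Mice weighed days 1 and 7; 7-day weight change given as g/mouse and %.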"}, "Mus musculus [3]": {"system": "Mus musculus", "assay": "Antitumor activity against L1210 leukemia in mice (Average 7-day weight change (%)) at the dose of 240 mg/kg", "outline": "as §2"}, "Mus musculus [4]": {"system": "Mus musculus", "assay": "Antitumor activity against L1210 leukemia in mice (Average 7-day weight change) at the dose of 240 mg/kg", "outline": "as §2"}, "Mus musculus [5]": {"system": "Mus musculus", "assay": "Antitumor activity against L1210 leukemia in mice (Average weight per mouse on day 1.) at the dose of 240 mg/kg", "outline": "(§3)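 Male B6D2F1J mice (5–9 per group) received 10^5 L1210 cells i.p. on day 0 and drug from day 1, given qd×5 or q4d(2,6). Vehicles were sterile water, 0.05 M potassium phosphate pH 7.4, or 0.4% Tween 80/0.5% CMC/0.9% benzyl alcohol/0.9% saline. Read-out is average body weight per mouse (g) on day 1.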"}, "Mus musculus [6]": {"system": "Mus musculus", "assay": "Antitumor activity against L1210 leukemia in mice (Average 7-day weight change) at the dose of 180 mg/kg", "outline": "as §2"}, "Mus musculus [7]": {"system": "Mus musculus", "assay": "Antitumor activity against L1210 leukemia in mice (Average weight per mouse on day 1.) at the dose of 180 mg/kg", "outline": "as §3"}, "Mus musculus [8]": {"system": "Mus musculus", "assay": "Antitumor activity against L1210 leukemia in mice (Percent increase in life span.) at the dose of 240 mg/kg (mice surviving 20 or more days)", "outline": "as §1"}},
  "data": [
    {"smiles": "CCCCCCCCCCCCCC(=O)O[C@H]1[C@@H]2Oc3nc(=N)ccn3[C@@H]2O[C@@H]1COP(=O)(O)OCCCC", "values": [
      {"measurement": "ILS at 180 mg/kg", "setting": "Mus musculus [1]", "value": 100, "unit": "%"},
      {"measurement": "Weight change", "setting": "Mus musculus [2]", "value": -11, "unit": "%"},
      {"measurement": "Weight change", "setting": "Mus musculus [3]", "value": -17, "unit": "%"},
      {"measurement": "Weight change", "setting": "Mus musculus [4]", "value": -4, "unit": "g mouse-1"},
      {"measurement": "Average weight", "setting": "Mus musculus [5]", "value": 23.4, "unit": "g mouse-1"},
      {"measurement": "Weight change", "setting": "Mus musculus [6]", "value": -2.6, "unit": "g mouse-1"},
      {"measurement": "Average weight", "setting": "Mus musculus [7]", "value": 23.2, "unit": "g mouse-1"},
      {"measurement": "ILS at 240 mg/kg", "setting": "Mus musculus [8]", "value": 112, "unit": "%"}
    ]}
  ]
}
